Results from ChEMBL document CHEMBL3351900, “Conjugation of a nonspecific antiviral sapogenin with a specific HIV fusion inhibitor: a promising strategy for discovering new antiviral therapeutics” (J Med Chem, 2014).
≈ marks a conversion by molar mass, not a printed value. Calls of active or inactive are those of the source. No cut-off for these calls is given here. Square brackets hold non-standard residues; d marks the D form. Peptide text beside a SMILES is read from it. * marks the point of attachment. X1 = C=CCOC(=O)[C@]12CC[C@@H](C(=C)C)[C@@H]1[C@H]1CC[C@@H]3[C@@]4(C)CC[C@H](OC(=O)CCc5cn(CC(=O)*)nn5)C(C)(C)[C@@H]4CC[C@@]3(C)[C@]1(C)CC2; X2 = C=CCOC(=O)[C@]12CCC(C)(C)C[C@H]1C1=CC[C@@H]3[C@@]4(C)CC[C@H](OC(=O)CCc5cn(CC(=O)*)nn5)C(C)(C)[C@@H]4CC[C@@]3(C)[C@]1(C)CC2; βAla = NCCC(=O)O

Experiments:
[1] = system: Human immunodeficiency virus 1; assay: Antiviral activity against T20-sensitive HIV1 NL4-3 harboring gp41 D36G mutant infected in human MT2 cells; type: functional, organism-based
How it was run: (§1)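 MT-2 cells (1 × 10⁴) infected with 100 TCID₅₀ virus with or without peptides at graded concentrations. Culture supernatants collected on day 4 postinfection; p24 antigen quantified by ELISA. Percent inhibition and EC₅₀ calculated; tested in triplicate, mean ± standard deviation.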

[2] = system: Human immunodeficiency virus 1; assay: Antiviral activity against T20-resistant HIV1 NL4-3 harboring gp41 D36G/V38A mutant infected in human MT2 cells; type: functional, organism-based; how it was run: as §1
[3] = system: Human immunodeficiency virus 1; assay: Antiviral activity against T20-resistant HIV1 NL4-3 harboring gp41 D36G/V38A/N42D mutant infected in human MT2 cells; type: functional, organism-based; how it was run: as §1
[4] = system: Human immunodeficiency virus 1; assay: Antiviral activity against T20-resistant HIV1 NL4-3 harboring gp41 D36G/N42T/N43K mutant infected in human MT2 cells; type: functional, organism-based; how it was run: as §1
[5] = system: Human immunodeficiency virus 1; assay: Antiviral activity against T20-resistant HIV1 NL4-3 harboring gp41 D36G/V38E/N42S mutant infected in human MT2 cells; type: functional, organism-based; how it was run: as §1
[6] = system: Human immunodeficiency virus 1; assay: Antiviral activity against T20-resistant HIV1 NL4-3 harboring gp41 D36G/V38A/N42T mutant infected in human MT2 cells; type: functional, organism-based; how it was run: as §1
[7] = system: Human immunodeficiency virus 1; assay: Ratio of EC50 for T20-resistant HIV1 NL4-3 harboring gp41 D36G/V38A mutant infected in human MT2 cells to EC50 for T20-sensitive HIV1 NL4-3 harboring gp41 D36G mutant infected in human MT2 cells; type: functional
How it was run: (§2)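 MT-2 cells (1 × 10⁴) infected with 100 TCID₅₀ of HIV-1 NL4-3 gp41 mutant virus with or without peptide at graded concentrations. Culture supernatants collected on day 4 postinfection and p24 antigen measured by ELISA. Percent inhibition and EC₅₀ calculated, triplicate, mean ± standard deviation. Fold change = EC₅₀ against each mutant divided by EC₅₀ against the D36G strain.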

[8] = system: Human immunodeficiency virus 1; assay: Ratio of EC50 for T20-resistant HIV1 NL4-3 harboring gp41 D36G/V38A/N42D mutant infected in human MT2 cells to EC50 for T20-sensitive HIV1 NL4-3 harboring gp41 D36G mutant infected in human MT2 cells; type: functional; how it was run: as §2
[9] = system: Human immunodeficiency virus 1; assay: Ratio of EC50 for T20-resistant HIV1 NL4-3 harboring gp41 D36G/N42T/N43K mutant infected in human MT2 cells to EC50 for T20-sensitive HIV1 NL4-3 harboring gp41 D36G mutant infected in human MT2 cells; type: functional; how it was run: as §2
[10] = system: Human immunodeficiency virus 1; assay: Ratio of EC50 for T20-resistant HIV1 NL4-3 harboring gp41 D36G/V38E/N42S mutant infected in human MT2 cells to EC50 for T20-sensitive HIV1 NL4-3 harboring gp41 D36G mutant infected in human MT2 cells; type: functional; how it was run: as §2
[11] = system: Human immunodeficiency virus 1; assay: Ratio of EC50 for T20-resistant HIV1 NL4-3 harboring gp41 D36G/V38A/N42T mutant infected in human MT2 cells to EC50 for T20-sensitive HIV1 NL4-3 harboring gp41 D36G mutant infected in human MT2 cells; type: functional; how it was run: as §2
[12] = system: Rattus norvegicus; assay: AUC (0 to t) in rat at 4 mg/kg, iv administered as single dose; type: ADME, organism-based, Plasma; design: dose 4 mg/kg, route intravenous; details: in vivo
How it was run: (§3)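 Rats given one intravenous dose of 4 mg/kg. Peptide measured in plasma over time. Parameters (AUC(0−t), MRT(0−t), t1/2, Vd, Cmax) derived by model-independent analysis.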

[13] = Mean residence time in rat at 4 mg/kg, iv administered as single dose; type: ADME, organism-based; design: dose 4 mg/kg, route intravenous; details: in vivo; how it was run: as §3
[14] = system: Rattus norvegicus; assay: Half life in rat at 4 mg/kg, iv at 4 mg/kg, iv administered as single dose; type: ADME, organism-based; details: in vivo; how it was run: as §3
[15] = Volume of distribution in rat at 4 mg/kg, iv administered as single dose; type: ADME, organism-based; design: dose 4 mg/kg, route intravenous; details: in vivo; how it was run: as §3
[16] = system: Rattus norvegicus; assay: Cmax in rat at 4 mg/kg, iv administered as single dose; type: ADME, organism-based; design: dose 4 mg/kg, route intravenous; details: in vivo; how it was run: as §3
[17] = Half life in rat liver homogenate at 8 ug/ml; type: ADME, tissue-based
[18] = Half life of the compound at 8 ug/ml by proteinase K digestion assay; type: ADME
[19] = Half life in rat kidney homogenate at 8 ug/ml; type: ADME, tissue-based
[20] = Solubility of the compound in pure water by UV spectrophotometry; type: physicochemical
How it was run: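 About 1 mg of peptide dissolved in 10 μL water or PBS and centrifuged. Supernatant concentration of the tyrosine-containing conjugate determined from UV absorbance at 280 nm.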

[21] = system: Human immunodeficiency virus 1; assay: Antiviral activity against HIV1 3B infected in human MT2 cells assessed as inhibition of viral p24 antigen production by ELISA; type: functional, organism-based; details: Human immunodeficiency virus 1, 3B; how it was run: as §1
[22] = Cytotoxicity against human MT2 cells after 4 days by XTT assay; type: cell-based
How it was run: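 MT-2 cells (5 × 10⁵/mL) mixed with equal volumes of graded conjugate concentrations and held at 37 °C for 4 days. XTT (1 mg/mL) with 0.02 μM phenazine methosulfate added for 4 h, then A450 read. CC50 calculated from the dose–response.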

[23] = system: Human immunodeficiency virus 1; assay: Antiviral activity against HIV1 BaL infected in human […] cells assessed as inhibition of viral replication; type: functional, organism-based; details: Human immunodeficiency virus 1, BaL; how it was run: as §1
[24] = Selectivity index, ratio of CC50 for human MT2 cells to EC50 for HIV1 3B infected in human MT2 cells; type: toxicity, cell-based; details: read-out: Ratio CC50/EC50
[25] = target: GP41 (Human immunodeficiency virus 1) (UniProt Q76270); assay: Ratio of EC50 for HIV1 gp41-induced cell-cell fusion between viral envelope expressing human HL2/3 cells to CD4/CCR5 receptor expressing TZM-bl cells with wash out to EC50 for HIV1 gp41-induced cell-cell fusion between viral envelope expressing human HL2/3 cells to CD4/CCR5 receptor expressing TZM-bl cells; type: cell-based
How it was run: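 Peptides preincubated with TZM-bl cells at 37 °C for 1 h, with or without washing away unbound peptide. EC50 compared between washed and unwashed cells, giving the n-fold change. Triplicates, mean ± SD.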

[26] = system: Human immunodeficiency virus 1; assay: Antiviral activity against HIV1 3B infected in human MT2 cells assessed as inhibition of viral entry compound treated at 100 nM at 1 hr post infection measured 3 to 4 days post infection by time-of-addition assay
[27] = system: Human immunodeficiency virus 1; assay: Antiviral activity against HIV1 3B infected in human MT2 cells assessed as inhibition of viral entry compound treated at 200 nM at 6 hrs post infection measured 3 to 4 days post infection by time-of-addition assay

Compound: C=CCOC(=O)[C@]12CC[C@@H](C(=C)C)[C@@H]1[C@H]1CC[C@@H]3[C@@]4(C)CC[C@H](OC(=O)CCc5cn(CC(=O)NCCCC[C@H](NC(=O)CCNC(=O)[C@H](CC(C)C)NC(=O)[C@H](CC(C)C)NC(=O)[C@H](CCC(=O)O)NC(=O)[C@H](CCC(N)=O)NC(=O)[C@H](CCC(=O)O)NC(=O)[C@H](CC(N)=O)NC(=O)[C@H](CCCCN)NC(=O)[C@H](CCC(=O)O)NC(=O)[C@H](CCC(N)=O)NC(=O)[C@H](CCC(N)=O)NC(=O)[C@H](CC(N)=O)NC(=O)[C@H](CCC(N)=O)NC(=O)[C@H](CO)NC(=O)[C@H](CCC(=O)O)NC(=O)[C@H](CCC(=O)O)NC(=O)[C@@H](NC(=O)[C@H](CC(C)C)NC(=O)[C@H](CO)NC(=O)[C@H](Cc6cnc[nH]6)NC(=O)[C@@H](NC(=O)[C@H](CC(C)C)NC(=O)[C@H](CO)NC(=O)[C@@H](NC(=O)[C@H](Cc6ccc(O)cc6)NC(=O)[C@H](CC(N)=O)NC(=O)[C@H](CC(N)=O)NC(C)=O)[C@@H](C)O)[C@@H](C)CC)[C@@H](C)CC)C(N)=O)nn5)C(C)(C)[C@@H]4CC[C@@]3(C)[C@]1(C)CC2 (Ac-NNYTSLIHSLIEESQNQQEKNEQELL[βAla]K(X1)-NH2)
- EC50 [1]: 0.0292 µM
- EC50 [2]: 0.135 µM
- EC50 [3]: 0.0344 µM
- EC50 [4]: 0.192 µM
- EC50 [5]: 0.322 µM
- EC50 [6]: 0.308 µM
- Ratio EC50 [7]: 4.6
- Ratio EC50 [8]: 1.2
- Ratio EC50 [9]: 6.5
- Ratio EC50 [10]: 11
- Ratio EC50 [11]: 10
- AUCt [12]: 101 µg·h/mL
- MRT [13]: 191 min
- t1/2 [14]: 188 min
- Vd [15]: 0.17 L/kg
- Cmax [16]: 40.4 µg/mL
- half-life at 8 ug/ml [17]: 48.9 min
- half-life at 8 ug/ml [18]: 54.3 min
- half-life at 8 ug/ml [19]: 35.9 min
- solubility [20]: 18.2 mg/mL (≈ 4.55 mM)
- EC50 [21]: 0.00428 µM
- CC50 at 96 h [22]: 14.3 µM
- EC50 [23]: 0.0069 µM
- selectivity ratio [24]: 3350
- Ratio EC50 [25]: 11
- inhibition [26]: Active

Compound: Cc1cn([C@H]2C[C@H](N=[N+]=[N-])[C@@H](CO)O2)c(=O)[nH]c1=O
- inhibition [27]: Active

Compound: C=CCOC(=O)[C@]12CCC(C)(C)C[C@H]1C1=CC[C@@H]3[C@@]4(C)CC[C@H](OC(=O)CCc5cn(CC(=O)NCCCC[C@H](NC(=O)CCNC(=O)[C@H](CC(C)C)NC(=O)[C@H](CC(C)C)NC(=O)[C@H](CCC(=O)O)NC(=O)[C@H](CCC(N)=O)NC(=O)[C@H](CCC(=O)O)NC(=O)[C@H](CC(N)=O)NC(=O)[C@H](CCCCN)NC(=O)[C@H](CCC(=O)O)NC(=O)[C@H](CCC(N)=O)NC(=O)[C@H](CCC(N)=O)NC(=O)[C@H](CC(N)=O)NC(=O)[C@H](CCC(N)=O)NC(=O)[C@H](CO)NC(=O)[C@H](CCC(=O)O)NC(=O)[C@H](CCC(=O)O)NC(=O)[C@@H](NC(=O)[C@H](CC(C)C)NC(=O)[C@H](CO)NC(=O)[C@H](Cc6cnc[nH]6)NC(=O)[C@@H](NC(=O)[C@H](CC(C)C)NC(=O)[C@H](CO)NC(=O)[C@@H](NC(=O)[C@H](Cc6ccc(O)cc6)NC(=O)[C@H](CC(N)=O)NC(=O)[C@H](CC(N)=O)NC(C)=O)[C@@H](C)O)[C@@H](C)CC)[C@@H](C)CC)C(N)=O)nn5)C(C)(C)[C@@H]4CC[C@@]3(C)[C@]1(C)CC2 (Ac-NNYTSLIHSLIEESQNQQEKNEQELL[βAla]K(X2)-NH2)
- solubility [20]: 12.4 mg/mL (≈ 3.1 mM)
- EC50 [21]: 0.00311 µM
- CC50 at 96 h [22]: 8.22 µM
- EC50 [23]: 0.000271 µM
- selectivity ratio [24]: 2640
